Rows were chosen to be rich in hits. Some 5% of all compounds tested hit in one or more screens of this group.
Mdm2-MdmX inh = inhibitors of human Mdm2/MdmX interaction | O15151+Q00987 | SaOS-2 split-luciferase Mdm2/MdmX complementation, luminescence | inhibition, % at 8 µM | 330,000 tested, 3% active | AID 485346;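 active = inhibition of at least 50% at 8 µM in the primary screen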
CSC inhib = cancer stem cell inhibition; cancer stem cell-like cells viability, luminescence; inhibition, % at 7.5 µM; 300,000 tested, 1.1% active; in the data active = inhibition above about 75%; tested in HMLE shEcad cells
T cruzi repl = blocks replication of Trypanosoma cruzi. T. cruzi beta-gal in NIH3T3, luminescence, 90 h. inhibition, % (concentration not given with the values). 300,000 tested, 1.4% active. AID 1885;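 active = mean inhibition across valid replicates above about 55%, limit read from the data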;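 note: signal also drops with host cell toxicity which is not excluded here; higher percent means less beta-gal luminescence so fewer parasites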
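compound dosing = single 50 nL compound addition per well in DMSO | material = NIH/3T3 host cells with β-galactosidase reporter T. cruzi | input = 5,000 host fibroblasts per well | timing = ≥90 h infection period, 3 h prior cell attachment | read-out basis = percent inhibition of parasite-derived β-gal signal | detection = GalScreen β-gal luminescence, detergent lysis, 60 min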
UPR XBP1 act = activators of adaptive arm of unfolded protein response (XBP1); CHO-XBP1 luciferase reporter, IRE1-XBP1 UPR activation, luminescence; percent of tunicamycin response, DMSO as zero; activation, % at 20 µM; 330,000 tested, 0.33% active;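 active = versus positive control, 20 µM dose yields 30% or more activation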
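assay system = CHO-XBP1 luciferase reporter cells | amount = 1000 cells/well | buffer or medium = F12 plus 10% FBS | compound dosing = single point, 20 µM final compound, 1% DMSO | incubation = 16-18 h cell attachment at 37 °C, then 6 h compound exposure | detection = Steady-Glo luminescence read | controls = tunicamycin 10 µg/mL and vehicle-only wells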
CHOP UPR activ = activators of apoptotic arm of unfolded protein response (CHOP); CHO-CHOP luciferase reporter, UPR activation, luminescence; percent of tunicamycin response over DMSO baseline; activation, % at 10 µM; 330,000 tested, 0.34% active; AID 449763;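 active = at 10 µM dose, activation of 40% or more, normalized to positive control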
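Material: CHO-CHOP cells, stable luciferase reporter of PERK-eIF2a-CHOP signalling; quantity: 500 reporter cells seeded per well; buffer or medium: F12 medium containing 10% fetal bovine serum; compound: one dose, 10 µM in 0.5% DMSO; incubation: 6 h compound treatment, 37 °C; measured by: Steady-Glo luciferase luminescence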
Beta cell apopt = blocks beta cell apoptosis. INS-1E cytokine-induced death, ATP luminescence, 48 h; percent of positive-control rescue, neutral wells zero. protection from apoptosis, % (concentration not given with the values). 300,000 tested, 0.8% active;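 active = Every replicate reaches about 75%, or at least half do and their mean reaches it too, limit read from the data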;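 note: higher means more ATP so stronger rescue from cytokine killing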
Mdm2 MdmX conf = confirmation of human Mdm2/MdmX interaction inhibitors; shares compounds with Mdm2-MdmX inh; Mdm2-MdmX binding, luminescent assay; inhibition, % at 8 µM; 10,000 tested, 55% active; in the data active = inhibition above about 40%
Full FLuc ctr = counter-screen for Mdm2/MdmX inhibitors: full-length luciferase; 6,200 tested, 77% active; SaOS-2 full-length luciferase counterscreen, luminescence; shares compounds with Mdm2-MdmX inh; inhibition, % at 8 µM;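 active = mean inhibition at 8 µM reaching about 37%, which flags the compound as non-specific, limit read from the data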;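 note: p53-null SaOS-2 cells with luciferase driven by a doxycycline-inducible promoter; compound on cells about two nights before reading with doxycycline added after day one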
Numbers stand for hits; - = inactive; . = no result shown.

SMILES | Mdm2-MdmX inh | CSC inhib | T cruzi repl | UPR XBP1 act | CHOP UPR activ | Beta cell apopt | Mdm2 MdmX conf | Full FLuc ctr
Cc1cc(N/N=C/c2ccc(O)cc2)c2cccc(C)c2n1 | 65.5 | - | - | - | - | - | - | .
O=C1CN(C(=O)c2ccc(Cl)c([N+](=O)[O-])c2)c2ccccc2N1 | - | - | - | - | - | - | . | .
COC(=O)C1=C(C)N(Cc2ccccc2)C(=NCCc2c[nH]c3ccccc23)N[C@H]1c1ccccc1 | 55 | - | . | - | - | - | - | .
Cc1ccc(C(=O)NC(=S)Nc2cc(-c3nc4ccccc4s3)ccc2C)cc1 | - | . | - | - | - | - | . | .
CCNC(=S)Nc1cccc(S(=O)(=O)NC2=NCCC2)c1 | - | - | - | - | - | - | . | .
O=C(CCS(=O)(=O)c1ccc(Cl)cc1)Nc1nc(-c2cccnc2)cs1 | 70 | - | - | - | - | . | - | 72
COc1cc(OC)cc(C(=O)N[C@H](C(=O)Nc2cccc(S(=O)(=O)N3CCCC3)c2)C(C)C)c1 | - | - | - | - | - | - | . | .
Cc1ccc(C)c2[nH]c(=O)c(CN(Cc3nnnn3C3CCCCC3)CC3CCCO3)cc12 (stereo not drawn) | - | - | - | - | - | - | . | .
COc1ccc(OC)c(-c2csc(NC(=O)C3=COCCO3)n2)c1 | - | - | - | - | - | . | . | .
COc1ccccc1C/C(N)=N/OC(=O)c1cccc([N+](=O)[O-])c1C | 57 | - | - | - | - | - | - | 102
CCCc1c(NC(=O)Nc2ccc(F)cc2)cnn1-c1ccccc1 | 88.6 | - | - | - | - | - | 60.6 | -
CCOC(=O)c1c(C)[nH]c(C)c1C(=O)CSc1nc2ccccc2c(=O)n1-c1ccc(CC)cc1 | 56 | - | - | - | - | 110 | - | 96
O=C1C=C(c2ccc3c(c2)oc2ccccc23)C[C@@H](c2ccc(Cl)cc2)C1 | - | - | . | - | - | - | . | .
CCOc1cc2nc(-c3ccc(OC)c(OC)c3)nc(N3CC(C)OC(C)C3)c2cc1OC (stereo not drawn) | - | - | - | - | - | - | . | .
CCC(C)n1c(=O)c(C(=O)Nc2ccccc2S(N)(=O)=O)c(O)c2ccccc21 (stereo not drawn) | 57.1 | - | - | - | - | - | 55.5 | -
O=C(Nc1cc(Cl)ccc1-n1cncn1)c1ccc([N+](=O)[O-])s1 | 58 | - | 69 | - | - | 102 | - | .
CCC(C)[C@H](NC(=O)N1CC(=O)Nc2ccccc21)C(=O)Nc1ccccc1C (stereo partly drawn) | 67 | - | - | - | - | . | 64 | 39
CC(C)(C)c1cc(Cl)c(O)c(NC(=S)NC(=O)c2cccnc2)c1 | 57.3 | - | 70.2 | - | - | - | 52.6 | -
CCc1nnc(NC(=O)c2ccc(-c3ccc(Cl)cc3)o2)s1 | 65 | - | - | - | - | - | - | .
Cc1ccccc1Nc1c(-c2ccncc2)nc2ccc(Cl)cn12 | 75 | - | - | - | - | - | 49 | 71
Cc1nn(C)c(C)c1/C=N/NC(=O)CCn1nc(C)c([N+](=O)[O-])c1C | - | - | - | - | - | - | . | .
Cc1ccc(S(=O)(=O)CCC(=O)Nc2nc(-c3ccccn3)cs2)cc1 | 67 | - | . | - | - | - | - | .
COc1ccc([C@H]2[C@@H]3C=CCC[C@@]3(C)C(=O)N2Cc2ccccc2)cc1Cl | - | - | - | - | - | - | . | .

High-throughput results from PubChem.
